Activity calls are given as the source filed them. No cut-off for these calls is given here.
Key:
[1] = target: T1, Low molecular weight phosphotyrosine protein phosphatase (Homo sapiens, UniProt P24666); assay: Inhibition of His-tagged LMW-PTP isoform A (unknown origin) expressed in Escherichia coli BL21 cells using para-nitrophenyl phosphate as substrate incubated for 5 to 10 mins by microplate reader based spectrophotometric analysis
T1 sequence (P24666 whole entry): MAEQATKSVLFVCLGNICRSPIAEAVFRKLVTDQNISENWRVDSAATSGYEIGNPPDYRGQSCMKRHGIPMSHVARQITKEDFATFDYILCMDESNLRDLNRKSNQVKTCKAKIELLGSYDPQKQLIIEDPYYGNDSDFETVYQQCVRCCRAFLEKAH

[2] = target: Low molecular weight phosphotyrosine protein phosphatase (Homo sapiens) (UniProt P24666); assay: Inhibition of LMW-PTP isoform A in human HepG2 cells assessed as increase in insulin-induced Akt phosphorylation at 16 uM pretreated for 2 hrs followed by insulin stimulation and measured after 30 mins by Western blot analysis; assay type: cell-based
In short: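 HepG2 cells in DMEM with 10% FBS at 37 °C and 5% CO2 were grown to 60-80% confluence and serum-starved overnight. They were given vehicle or compound for 2 h, then 50 nM insulin for 30 min. Lysates were run on 10% SDS-PAGE and immunoblotted for phospho-AKT and total AKT with ECL detection. Densitometric pAKT/AKT ratios were normalized to vehicle.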

[3] = target: T1, Low molecular weight phosphotyrosine protein phosphatase; assay: Competitive inhibition of His-tagged LMW-PTP isoform A (unknown origin) expressed in Escherichia coli BL21 cells using para-nitrophenyl phosphate as substrate by Lineweaver-Burk plot analysis
In short: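 Recombinant enzyme Ni-NTA purified (Tris pH 7.8, 500 mM NaCl, 250 mM imidazole elution), then Sephadex G75. pNPP hydrolysis in 50 mM 3,3-dimethylglutarate, pH 7.0, 25 °C. Enzyme added last to mixes of varied pNPP and inhibitor concentrations, 5-10 min, NaOH quench. p-nitrophenol read at 405 nm (ε 18,000 M-1cm-1), no-enzyme blank subtracted. Ki fitted by enzyme-kinetics regression.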

[4] = target: T1, Low molecular weight phosphotyrosine protein phosphatase; assay: Competitive inhibition of LMW-PTP isoform B (unknown origin) using para-nitrophenyl phosphate as substrate by Lineweaver-Burk plot analysis
In short: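 Recombinant His-tagged LMW-PTP from E. coli, Ni-NTA then Sephadex G75 purified. pNPP hydrolysis in 50 mM 3,3-dimethylglutarate buffer, pH 7.0, 25 °C. Reaction started by adding enzyme to mixes of varied pNPP and varied inhibitor concentrations, run 5-10 min, quenched with 5N NaOH. p-Nitrophenol read at 405 nm, blank without enzyme subtracted. Ki from enzyme-kinetics fitting.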

[5] = Inhibition of His-tagged PTP-H1 (unknown origin) expressed in Escherichia coli BL21 cells using para-nitrophenyl phosphate as substrate incubated for 5 to 10 mins by microplate reader based spectrophotometric analysis; design: species or system Homo sapiens
In short: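 Enzyme at 5-20 nM was added to substrate plus a range of inhibitor concentrations and run 5-10 min at room temperature. Quenched with 5N NaOH and p-nitrophenol read at 405 nm (ε 18,000 M-1cm-1), with a no-enzyme background correction. IC50 from curve fitting.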

[6] = target: T2, RNA polymerase II subunit A C-terminal domain phosphatase SSU72 (Homo sapiens, UniProt Q9NP77); assay: Inhibition of His-tagged SSu72 (unknown origin) expressed in Escherichia coli BL21 cells using para-nitrophenyl phosphate as substrate incubated for 5 to 10 mins by microplate reader based spectrophotometric analysis
T2 sequence (Q9NP77 whole entry): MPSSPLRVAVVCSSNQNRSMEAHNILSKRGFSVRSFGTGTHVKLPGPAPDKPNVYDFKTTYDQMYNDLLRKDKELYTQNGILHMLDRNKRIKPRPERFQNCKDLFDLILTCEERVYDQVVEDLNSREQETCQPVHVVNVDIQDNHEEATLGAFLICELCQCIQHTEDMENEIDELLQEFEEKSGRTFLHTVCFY

[7] = target: T3, Dual specificity protein phosphatase 23 (Homo sapiens, UniProt Q9BVJ7); assay: Inhibition of His-tagged VHZ (unknown origin) expressed in Escherichia coli BL21 cells using para-nitrophenyl phosphate as substrate incubated for 5 to 10 mins by microplate reader based spectrophotometric analysis
T3 sequence (Q9BVJ7 whole entry): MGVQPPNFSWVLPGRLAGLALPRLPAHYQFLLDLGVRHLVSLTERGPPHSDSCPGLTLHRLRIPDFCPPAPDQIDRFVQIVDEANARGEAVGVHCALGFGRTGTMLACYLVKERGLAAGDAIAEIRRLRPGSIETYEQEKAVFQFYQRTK

[8] = target: Tyrosine-protein phosphatase non-receptor type 13 (Homo sapiens, UniProt Q12923); assay: Inhibition of His-tagged FAP1 (unknown origin) expressed in Escherichia coli BL21 cells using para-nitrophenyl phosphate as substrate incubated for 5 to 10 mins by microplate reader based spectrophotometric analysis
Sequence of Tyrosine-protein phosphatase non-receptor type 13 (Q12923 whole entry): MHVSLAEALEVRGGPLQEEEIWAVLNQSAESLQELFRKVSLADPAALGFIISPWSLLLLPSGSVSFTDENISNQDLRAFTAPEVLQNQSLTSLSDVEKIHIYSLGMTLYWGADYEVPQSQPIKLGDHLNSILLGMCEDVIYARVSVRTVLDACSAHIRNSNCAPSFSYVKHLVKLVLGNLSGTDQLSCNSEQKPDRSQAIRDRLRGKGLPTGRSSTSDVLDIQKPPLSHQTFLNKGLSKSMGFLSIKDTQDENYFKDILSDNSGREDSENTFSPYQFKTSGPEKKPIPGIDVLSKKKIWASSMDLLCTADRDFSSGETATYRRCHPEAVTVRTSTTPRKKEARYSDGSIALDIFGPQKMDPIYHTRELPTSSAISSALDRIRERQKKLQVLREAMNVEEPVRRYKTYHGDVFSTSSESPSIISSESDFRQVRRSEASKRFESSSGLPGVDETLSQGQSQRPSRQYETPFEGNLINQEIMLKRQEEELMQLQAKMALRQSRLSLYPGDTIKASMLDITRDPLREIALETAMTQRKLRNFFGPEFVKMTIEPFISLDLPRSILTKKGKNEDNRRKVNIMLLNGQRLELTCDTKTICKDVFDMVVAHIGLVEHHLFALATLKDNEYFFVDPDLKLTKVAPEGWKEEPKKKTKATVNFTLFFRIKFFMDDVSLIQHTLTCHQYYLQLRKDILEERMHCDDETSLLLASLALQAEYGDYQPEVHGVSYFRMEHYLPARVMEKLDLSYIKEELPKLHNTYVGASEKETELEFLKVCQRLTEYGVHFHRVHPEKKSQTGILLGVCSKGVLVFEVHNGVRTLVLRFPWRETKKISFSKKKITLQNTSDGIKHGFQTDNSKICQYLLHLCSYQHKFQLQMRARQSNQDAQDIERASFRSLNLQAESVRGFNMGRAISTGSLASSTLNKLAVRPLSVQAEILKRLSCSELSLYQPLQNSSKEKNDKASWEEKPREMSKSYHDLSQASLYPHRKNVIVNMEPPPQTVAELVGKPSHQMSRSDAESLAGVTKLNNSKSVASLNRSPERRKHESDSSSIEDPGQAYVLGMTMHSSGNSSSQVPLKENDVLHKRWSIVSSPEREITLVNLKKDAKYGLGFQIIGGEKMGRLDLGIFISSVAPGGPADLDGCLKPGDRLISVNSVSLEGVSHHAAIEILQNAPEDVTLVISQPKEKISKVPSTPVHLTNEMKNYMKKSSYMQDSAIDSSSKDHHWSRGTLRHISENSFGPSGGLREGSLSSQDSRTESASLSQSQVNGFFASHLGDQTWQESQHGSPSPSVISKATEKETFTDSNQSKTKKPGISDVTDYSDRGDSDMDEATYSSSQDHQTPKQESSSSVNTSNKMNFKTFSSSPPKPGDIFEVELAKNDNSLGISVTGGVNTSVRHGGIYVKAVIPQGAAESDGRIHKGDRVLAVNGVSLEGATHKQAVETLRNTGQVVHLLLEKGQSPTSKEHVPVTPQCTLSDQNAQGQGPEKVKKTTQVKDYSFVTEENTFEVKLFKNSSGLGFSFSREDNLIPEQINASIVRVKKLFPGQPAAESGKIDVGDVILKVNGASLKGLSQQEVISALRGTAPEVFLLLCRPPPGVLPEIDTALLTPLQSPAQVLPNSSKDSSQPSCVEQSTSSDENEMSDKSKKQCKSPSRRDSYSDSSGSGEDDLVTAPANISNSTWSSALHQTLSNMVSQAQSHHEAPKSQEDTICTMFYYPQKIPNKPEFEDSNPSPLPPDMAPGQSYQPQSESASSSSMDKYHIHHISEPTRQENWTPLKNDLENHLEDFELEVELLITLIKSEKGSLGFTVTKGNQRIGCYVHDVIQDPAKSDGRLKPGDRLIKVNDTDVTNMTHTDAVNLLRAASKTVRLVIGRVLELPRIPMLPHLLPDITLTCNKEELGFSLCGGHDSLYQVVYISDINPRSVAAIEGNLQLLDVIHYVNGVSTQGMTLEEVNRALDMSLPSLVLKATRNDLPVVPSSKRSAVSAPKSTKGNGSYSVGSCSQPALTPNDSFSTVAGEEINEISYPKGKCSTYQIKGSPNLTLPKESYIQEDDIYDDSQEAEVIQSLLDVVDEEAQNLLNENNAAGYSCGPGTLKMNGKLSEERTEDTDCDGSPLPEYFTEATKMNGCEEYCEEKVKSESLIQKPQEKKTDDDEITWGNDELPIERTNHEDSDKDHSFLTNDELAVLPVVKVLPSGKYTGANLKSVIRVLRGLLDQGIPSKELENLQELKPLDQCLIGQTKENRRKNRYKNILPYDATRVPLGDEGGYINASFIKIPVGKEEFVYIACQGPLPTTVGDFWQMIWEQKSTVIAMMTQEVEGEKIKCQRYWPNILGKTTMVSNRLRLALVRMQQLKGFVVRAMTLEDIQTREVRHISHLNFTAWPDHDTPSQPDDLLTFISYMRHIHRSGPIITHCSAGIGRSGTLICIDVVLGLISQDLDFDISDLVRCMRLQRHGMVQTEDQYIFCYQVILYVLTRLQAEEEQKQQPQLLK

Compound	IC50 [1] [µM]	further results
O=C(Nc1ccccc1)C(c1ccccc1)S(=O)(=O)O (stereo unspecified)	> 100	–
O=C(Nc1nc2ccccc2s1)C(c1ccc(Br)cc1)S(=O)(=O)O (stereo unspecified)	106	–
Cc1ccccc1C(C(=O)Nc1nc2ccccc2s1)S(=O)(=O)O (stereo unspecified)	> 200	–
O=C(Nc1nc2ccccc2s1)C(c1cccc([N+](=O)[O-])c1)S(=O)(=O)O (stereo unspecified)	> 200	–
O=C(Nc1nc2ccccc2s1)C(c1ccccc1F)S(=O)(=O)O (stereo unspecified)	> 200	–
O=C(Nc1nc2ccccc2s1)C(c1ccccc1Cl)S(=O)(=O)O (stereo unspecified)	> 200	–
Cc1cccc(C(C(=O)Nc2nc3ccccc3s2)S(=O)(=O)O)c1 (stereo unspecified)	> 200	–
O=C(Nc1nc2ccccc2s1)C(c1cccc(C(F)(F)F)c1)S(=O)(=O)O (stereo unspecified)	> 200	–
O=C(Cc1ccccc1)Nc1nc2ccc([N+](=O)[O-])cc2s1	> 100	inhibition [2]: inactive
CCCNC(=O)C(c1ccccc1)S(=O)(=O)O (stereo unspecified)	> 200	–
N#Cc1cccc(C(C(=O)Nc2nc3ccccc3s2)S(=O)(=O)O)c1 (stereo unspecified)	> 200	–
Cc1ccc(C(C(=O)Nc2nc3ccccc3s2)S(=O)(=O)O)cc1 (stereo unspecified)	91.4	–
O=C(Nc1nc2ccccc2s1)C(c1ccccc1)S(=O)(=O)O (stereo unspecified)	–	Ki [3]: 3.2 µM; Ki [4]: 1.7 µM; IC50 [5]: > 200 µM; IC50 [6]: 69.9 µM
O=C(Nc1ccc(N2CCOCC2)cc1)C(c1ccccc1)S(=O)(=O)O (stereo unspecified)	–	IC50 [5]: > 200 µM; IC50 [7]: > 200 µM
O=C(Nc1ccc2nc(C(F)(F)F)[nH]c2c1)C(c1ccccc1)S(=O)(=O)O (stereo unspecified)	–	IC50 [5]: > 200 µM; IC50 [8]: > 200 µM
O=C(Nc1nc2ccccc2s1)C(c1cccc(F)c1)S(=O)(=O)O (stereo unspecified)	50	–
O=C(Nc1nccs1)C(c1ccccc1)S(=O)(=O)O (stereo unspecified)	72	–
O=C(Nc1cnc2ccccc2c1)C(c1ccccc1)S(=O)(=O)O (stereo unspecified)	–	IC50 [5]: > 200 µM; IC50 [7]: > 200 µM
CCOC(=O)c1ccc2nc(NC(=O)C(c3ccccc3)S(=O)(=O)O)sc2c1 (stereo unspecified)	3.1	–

From ChEMBL document CHEMBL4715770, “Inhibition of Low Molecular Weight Protein Tyrosine Phosphatase by an Induced-Fit Mechanism” (J Med Chem, 2016)
